According to ChEMBL document CHEMBL2151019, “Potent and selective inhibitors of PI3Kδ: obtaining isoform selectivity from the affinity pocket and tryptophan shelf” (Bioorg Med Chem Lett, 2012):
pIC50: −log10 of the molar value.

What was measured:
[1] = target: T1, Phosphatidylinositol 4,5-bisphosphate 3-kinase catalytic subunit delta isoform (Homo sapiens, UniProt O00329); assay: Inhibition of PI3K p110delta using PIP2 as substrate assessed as PIP3 formation by fluorescence polarization assay
T1 sequence (O00329 whole entry): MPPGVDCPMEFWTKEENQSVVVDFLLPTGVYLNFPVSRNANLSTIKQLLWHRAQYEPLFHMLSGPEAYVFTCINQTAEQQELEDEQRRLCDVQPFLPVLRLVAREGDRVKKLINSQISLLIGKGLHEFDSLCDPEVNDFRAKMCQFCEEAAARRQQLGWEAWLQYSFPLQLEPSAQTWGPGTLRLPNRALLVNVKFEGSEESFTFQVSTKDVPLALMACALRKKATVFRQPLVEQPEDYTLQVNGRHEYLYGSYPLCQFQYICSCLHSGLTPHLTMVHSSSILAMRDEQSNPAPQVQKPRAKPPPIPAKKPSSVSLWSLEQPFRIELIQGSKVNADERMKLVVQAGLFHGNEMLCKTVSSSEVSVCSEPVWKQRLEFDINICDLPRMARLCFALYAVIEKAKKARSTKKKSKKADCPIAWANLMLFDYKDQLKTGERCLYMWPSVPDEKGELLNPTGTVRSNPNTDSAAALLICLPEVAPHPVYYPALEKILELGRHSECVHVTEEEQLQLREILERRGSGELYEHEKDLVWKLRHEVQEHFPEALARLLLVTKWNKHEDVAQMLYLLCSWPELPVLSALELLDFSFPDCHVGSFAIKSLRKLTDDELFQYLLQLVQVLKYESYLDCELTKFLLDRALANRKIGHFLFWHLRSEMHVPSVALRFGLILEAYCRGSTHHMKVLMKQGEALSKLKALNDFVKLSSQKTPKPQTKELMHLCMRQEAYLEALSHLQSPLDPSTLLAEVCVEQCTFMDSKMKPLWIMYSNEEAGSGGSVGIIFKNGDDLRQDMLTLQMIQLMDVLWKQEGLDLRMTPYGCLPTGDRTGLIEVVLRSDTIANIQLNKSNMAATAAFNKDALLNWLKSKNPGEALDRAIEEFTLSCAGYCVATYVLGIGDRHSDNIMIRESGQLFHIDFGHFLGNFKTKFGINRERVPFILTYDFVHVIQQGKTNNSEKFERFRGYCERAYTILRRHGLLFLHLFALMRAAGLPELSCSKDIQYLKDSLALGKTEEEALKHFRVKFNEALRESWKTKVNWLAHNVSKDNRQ
Procedure, shortened: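 Biochemical fluorescence polarization assay following conversion of PIP2 to PIP3 by PI3Kδ; IC50 determined.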

[2] = Selectivity ratio of IC50 for PI3Kalpha to IC50 for PI3Kdelta
Procedure, shortened: (§1)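 Ratios of biochemical IC50 values, each against the PI3Kδ IC50. Both IC50s come from the fluorescence polarization assay monitoring PIP2-to-PIP3 conversion by each Class I isoform.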

[3] = Selectivity ratio of IC50 for PI3Kgamma to IC50 for PI3Kdelta; procedure, shortened: as §1
[4] = Selectivity ratio of IC50 for PI3Kbeta to IC50 for PI3Kdelta; procedure, shortened: as §1
[5] = target: T1, Phosphatidylinositol 4,5-bisphosphate 3-kinase catalytic subunit delta isoform; assay: Inhibition of PI3Kdelta-mediated AKT phosphorylation in B cells in presence of human serum; assay type: cell-based
Procedure, shortened: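 Cellular assay in the PI3Kδ-dependent B-cell cancer line Ri-1. Downstream pAKT measured with human serum added (serum-shifted); IC50 determined.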

[6] = AUC in Sprague-Dawley rat at 30 mg/kg, po; assay type: ADME, organism-based; design: dose 30 mg/kg, route oral; settings: plasma
Procedure, shortened: (§2)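 Oral dosing in male Sprague–Dawley rats used an MCT suspension (0.5% methylcellulose/0.2% Tween-80). Cmax, AUC and terminal half-life were taken from plasma concentration–time curves.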

[7] = AUC in BALB/c mouse at 20 mg/kg, po; assay type: ADME, organism-based; design: dose 20 mg/kg, route oral; settings: plasma
Procedure, shortened: (§3)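 Female Balb/c mice received the compound orally as a suspension in 0.5% methylcellulose/0.2% Tween-80 (MCT). Plasma concentration–time profiles were used to derive Cmax, AUC and terminal half-life.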

[8] = Clearance in CD1 mouse at 1 mg/kg, iv; assay type: ADME, organism-based; design: dose 1 mg/kg, route intravenous; settings: in vivo
[9] = AUC in Sprague-Dawley rat at 10 mg/kg, po; assay type: ADME, organism-based; design: dose 10 mg/kg, route oral; settings: plasma; procedure, shortened: as §2
[10] = AUC in Sprague-Dawley rat at 5 mg/kg, po; assay type: ADME, organism-based; design: dose 5 mg/kg, route oral; settings: plasma; procedure, shortened: as §2
[11] = Cmax in BALB/c mouse at 40 mg/kg, po; assay type: ADME, organism-based; design: dose 40 mg/kg, route oral; settings: in vivo; procedure, shortened: as §3
[12] = Cmax in Sprague-Dawley rat at 5 mg/kg, po; assay type: ADME, organism-based; design: dose 5 mg/kg, route oral; settings: in vivo; procedure, shortened: as §2
[13] = Clearance in Sprague-Dawley rat at 1 mg/kg, iv; assay type: ADME, organism-based; design: dose 1 mg/kg, route intravenous; settings: in vivo
Procedure, shortened: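 Male Sprague–Dawley rats received 1 mg/kg intravenously in 5% DMSO/5% Cremophor. In vivo clearance was derived from plasma concentrations over time.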

[14] = Cmax in BALB/c mouse at 20 mg/kg, po; assay type: ADME, organism-based; design: dose 20 mg/kg, route oral; settings: in vivo; procedure, shortened: as §3
[15] = Half life in Sprague-Dawley rat at 10 mg/kg, po; assay type: ADME, organism-based; design: dose 10 mg/kg, route oral; settings: in vivo; procedure, shortened: as §2
[16] = AUC in CD1 mouse at 5 mg/kg, po; assay type: ADME, organism-based; design: dose 5 mg/kg, route oral; settings: plasma
Procedure, shortened: (§4)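 Female CD-1 mice were given a 5 mg/kg oral dose as an MCT suspension (0.5% methylcellulose/0.2% Tween-80). Cmax, AUC and half-life came from the plasma concentration–time profiles.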

[17] = AUC in BALB/c mouse at 40 mg/kg, po; assay type: ADME, organism-based; design: dose 40 mg/kg, route oral; settings: plasma; procedure, shortened: as §3
[18] = Half life in BALB/c mouse at 40 mg/kg, po; assay type: ADME, organism-based; design: dose 40 mg/kg, route oral; settings: in vivo; procedure, shortened: as §3
[19] = Half life in Sprague-Dawley rat at 5 mg/kg, po; assay type: ADME, organism-based; design: dose 5 mg/kg, route oral; settings: in vivo; procedure, shortened: as §2
[20] = Half life in CD1 mouse at 5 mg/kg, po; assay type: ADME, organism-based; design: dose 5 mg/kg, route oral; settings: in vivo; procedure, shortened: as §4
[21] = Volume of distribution at steady state in CD1 mouse at 1 mg/kg, iv; assay type: ADME, organism-based; design: dose 1 mg/kg, route intravenous; settings: in vivo, read-out: Vdss
Procedure, shortened: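 Single IV dose of 1 mg/kg in 5% DMSO/5% Cremophor to female CD-1 mice. Pharmacokinetic parameters were taken from plasma concentrations over time.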

[22] = Volume of distribution at steady state in Sprague-Dawley rat at 1 mg/kg, iv; assay type: ADME, organism-based; design: dose 1 mg/kg, route intravenous; settings: in vivo, read-out: Vdss
Procedure, shortened: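 Male Sprague–Dawley rats were given 1 mg/kg IV in 5% DMSO/5% Cremophor. Pharmacokinetic parameters were taken from plasma concentrations over time.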

[23] = Half life in Sprague-Dawley rat at 30 mg/kg, po; assay type: ADME, organism-based; design: dose 30 mg/kg, route oral; settings: in vivo; procedure, shortened: as §2
[24] = Oral bioavailability in CD1 mouse at 5 mg/kg; assay type: ADME, organism-based; settings: in vivo
Procedure, shortened: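 Female CD-1 mice received an IV dose of 1 mg/kg in 5% DMSO/5% Cremophor and an oral dose of 5 mg/kg as an MCT suspension (0.5% methylcellulose/0.2% Tween-80). Plasma exposure was compared between the two routes.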

[25] = Oral bioavailability in Sprague-Dawley rat at 5 mg/kg; assay type: ADME, organism-based; settings: in vivo
Procedure, shortened: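 Male Sprague–Dawley rats received an IV dose of 1 mg/kg in 5% DMSO/5% Cremophor and an oral dose of 5 mg/kg as an MCT suspension (0.5% methylcellulose/0.2% Tween-80). Plasma exposure was compared between the two routes.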

[26] = Cmax in Sprague-Dawley rat at 10 mg/kg, po; assay type: ADME, organism-based; design: dose 10 mg/kg, route oral; settings: in vivo; procedure, shortened: as §2
[27] = Cmax in CD1 mouse at 5 mg/kg, po; assay type: ADME, organism-based; design: dose 5 mg/kg, route oral; settings: in vivo; procedure, shortened: as §4
[28] = Half life in BALB/c mouse at 20 mg/kg, po; assay type: ADME, organism-based; design: dose 20 mg/kg, route oral; settings: in vivo; procedure, shortened: as §3
[29] = Cmax in Sprague-Dawley rat at 30 mg/kg, po; assay type: ADME, organism-based; design: dose 30 mg/kg, route oral; settings: in vivo; procedure, shortened: as §2

CC(C)(O)C1CCN(Cc2nc3nc(-c4c(F)ccc5[nH]ccc45)nc(N4CCOCC4)c3[nH]2)CC1
pIC50 [1]: 8.72

CC(C)(O)C1CCN(Cc2nc3c(N4CCOCC4)nc(-c4c(F)ccc5[nH]ccc45)nc3[nH]2)CC1
Ratio IC50 [2]: 330 | Ratio IC50 [3]: 1500 | Ratio IC50 [4]: 140

CC(C)(O)C1CCN(Cc2ccc3nc(-c4cccc5[nH]ccc45)nc(N4CCOCC4)c3n2)CC1
Ratio IC50 [2]: 370 | Ratio IC50 [3]: 610 | pIC50 [5]: 7.26 | Ratio IC50 [4]: 210

CC(C)(O)C1CCN(Cc2ccc3nc(-c4cccc5[nH]ncc45)nc(N4CCOCC4)c3n2)CC1
Ratio IC50 [2]: 22 | Ratio IC50 [3]: 260 | pIC50 [5]: 6.32 | Ratio IC50 [4]: 78

CC(C)(O)C1CCN(Cc2cc3nc(-c4c(F)ccc5[nH]ccc45)nc(N4CCOCC4)c3s2)CC1
Ratio IC50 [2]: 170 | pIC50 [1]: 8.40 | Ratio IC50 [3]: 910 | Ratio IC50 [4]: 110

OCc1ccc2nc(-c3c(F)ccc4[nH]ccc34)nc(N3CCOCC3)c2n1
Ratio IC50 [2]: 14 | pIC50 [1]: 7.57 | Ratio IC50 [3]: 38 | pIC50 [5]: 6.84 | Ratio IC50 [4]: 3.7

CC(C)(O)C1CCN(Cc2ccc3nc(-c4cnc(N)nc4)nc(N4CCOCC4)c3n2)CC1
Ratio IC50 [2]: 5.4 | pIC50 [1]: 8.59 | Ratio IC50 [3]: 43 | pIC50 [5]: 6.84 | Ratio IC50 [4]: 73

CC(C)(O)C1CCN(Cc2ccc3nc(-c4c(F)ccc5[nH]ccc45)nc(N4CCOCC4)c3n2)CC1
AUC [6]: 46 µM·h | AUC [7]: 13 µM·h | clearance [8]: 53 mL/min/kg | AUC [9]: 11 µM·h | AUC [10]: 2.6 µM·h | Cmax [11]: 14000 nM | Cmax [12]: 500 nM | clearance [13]: 59 mL/min/kg | Cmax [14]: 3900 nM | half-life [15]: 3.8 h | AUC [16]: 2.5 µM·h | AUC [17]: 63 µM·h | half-life [18]: 5 h | half-life [19]: 2.6 h | half-life [20]: 2.6 h | Vd [21]: 4.9 L/kg | Vd [22]: 8.8 L/kg | half-life [23]: 4.8 h | bioavailability [24]: 80% | bioavailability [25]: 90% | Cmax [26]: 1200 nM | Cmax [27]: 900 nM | half-life [28]: 2.9 h | Cmax [29]: 4700 nM

Fc1ccc2[nH]ccc2c1-c1nc(N2CCOCC2)c2nc(CN3CCOCC3)ccc2n1
Ratio IC50 [2]: 58 | pIC50 [1]: 7.92 | Ratio IC50 [3]: 120 | pIC50 [5]: 7.17 | Ratio IC50 [4]: 13

CC(C)(O)C1CCN(Cc2nc3c(N4CCOCC4)nc(-c4c(F)ccc5[nH]ccc45)nc3s2)CC1
Ratio IC50 [2]: 220 | pIC50 [1]: 9.22 | Ratio IC50 [3]: 1400 | Ratio IC50 [4]: 200
